RGS4 pot: potentiators or activators of RGS4. HEK293 M3R/inducible RGS4, carbachol calcium flux Fluo4; active compounds read low. AID 463111. hit rate 0.92% among 310,000. B-score at 10 µM;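 active = B-score of the integrated calcium signal more than 4 SD below the library mean, with starting fluorescence not abnormally high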;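 note: negative B-score means reduced calcium response which marks RGS4 activation or potentiation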
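test system = M3R-expressing HEK293 line, RGS4 induced by doxycycline | probe or stimulus = carbachol at ECmax as muscarinic agonist stimulus | timing = dye loading 30 min 37 °C, buffer rest 30 min RT | signal = calcium dye Fluo4 fluorescence | evaluation = B score from integrated fluorescence ratio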
MrgX1 agonist: activates human MrgX1 receptor signaling | Q96LB2 | MrgX1-HEK293 cells, Fluo-4 calcium fluorescence, agonist mode; active compounds read high | B-score at 10 µM | hit rate 0.44% among 310,000;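 active = calcium response B-score plate-corrected fluorescence ratio at least 3 library SD, with starting fluorescence B-score inside 5 SD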
Target sequence (Q96LB2 whole entry, looked up): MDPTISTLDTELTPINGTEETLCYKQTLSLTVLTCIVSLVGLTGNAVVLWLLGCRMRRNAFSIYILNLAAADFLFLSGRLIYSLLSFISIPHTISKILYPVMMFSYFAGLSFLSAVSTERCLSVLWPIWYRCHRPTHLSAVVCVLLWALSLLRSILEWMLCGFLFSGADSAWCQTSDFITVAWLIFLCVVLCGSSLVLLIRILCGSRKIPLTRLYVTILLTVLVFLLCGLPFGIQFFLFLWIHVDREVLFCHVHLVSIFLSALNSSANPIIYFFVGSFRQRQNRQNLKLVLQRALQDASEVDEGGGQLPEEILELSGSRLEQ
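Assay system: stable human MrgX1 HEK293 cell line. Quantity: 15,000 cells per well. Schedule: cells plated overnight, dye loaded 0.5 h 37 °C, 0.5 h room temperature. Detection: Fluo-4 NW calcium-flux fluorescence, kinetic read. Read-out basis: peak-minus-minimum fluorescence over baseline, converted to B scores. Control set: positive and negative control wells on each plate.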
MrgX1 antagonist: human MrgX1 receptor antagonism, primary screen. MRGX1-HEK293 calcium flux, Fluo-4, BAM8-22 antagonism; active compounds read low. B-score at 10 µM. Q96LB2. hit rate 1.3% among 310,000;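 active = calcium-response B-score plate-corrected more than 3 library SD below zero, starting fluorescence within 5 deviations, no agonist response on first addition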;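 note: peak minus trough fluorescence over baseline after final BAM8-22 challenge near maximal dose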
MrgX1 PAM: human MrgX1 positive allosteric modulation, primary screen; hit rate 0.63% among 310,000; AID 588675; B-score at 10 µM; Q96LB2; MrgX1-HEK293, Fluo-4 calcium flux, FDSS; active compounds read high;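 active = plate-corrected calcium response at least 3 library SD above typical, normal starting fluorescence, not activating the receptor alone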;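 note: compound read alongside a low EC10 to EC30 dose of BAM8-22 agonist; peak minus trough fluorescence over baseline measured at the second addition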
RGS4 block: human RGS4 inhibition. P49798. hit rate 0.45% among 310,000. HEK293 M3R/RGS4 inducible, Fluo-4 calcium flux; active compounds read high; triggered by carbachol at its EC20. B-score at 10 µM. AID 463165;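 active = B-score, a plate-corrected calcium signal, over three deviations above library mean, with baseline fluorescence within five deviations of library mean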;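 note: RGS4 expression induced by doxycycline in cells with stable M3 receptor; B-score is computed from the integrated fluorescence ratio over baseline after carbachol; higher B-score means a larger calcium signal and so more RGS4 inhibition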
Target sequence (P49798 whole entry, looked up): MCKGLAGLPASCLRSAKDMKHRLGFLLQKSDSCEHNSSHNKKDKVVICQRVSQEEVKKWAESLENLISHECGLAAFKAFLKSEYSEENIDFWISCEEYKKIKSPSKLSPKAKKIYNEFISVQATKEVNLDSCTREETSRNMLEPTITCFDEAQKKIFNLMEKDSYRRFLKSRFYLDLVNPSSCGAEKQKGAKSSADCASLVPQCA
* = called active by the depositor; i = inactive; x = no result shown; ! = a repeat was not active. Sampled rows, rich in hits. Any-hit rate of the full collection: about 3.5%.

SMILES	RGS4 pot	MrgX1 agonist	MrgX1 antagonist	MrgX1 PAM	RGS4 block
C#CCOCCOCCOCCNc1nc(N2CCN(C(=O)CCCCCCCCCCNC(=O)[C@H](CCCCN)n3cc(C[C@@H](C)CC)nn3)CC2)nc(N2CCN(C(=O)CCCCCCCCCCNC(=O)[C@@H]([C@H](C)O)n3cc(C)nn3)CC2)n1	x	i	i	6.9*	x
CN(c1cccc(NC(=O)Nc2cccc(Cl)c2)c1)S(C)(=O)=O	i	i	-5.2*	i	i
CCSCc1nnc(SCC(=O)Nc2ccc(OC)cc2)n1C	i	i	i	i	i
O=C(COc1ccccc1F)NNC(=O)c1cccc(-n2cccc2)c1	i	i	-5*	i	i
CC12CCC(=O)N1C(C(=O)Nc1nc(-c3ccc(F)c(F)c3)cs1)CS2 (stereo not given)	i	i	i	i	i
COc1ccc(NS(=O)(=O)c2c(C)cc(C)cc2C)cc1	i	i	i	i	i
O=[N+]([O-])c1cc(C(F)(F)F)ccc1NCCCCNS(=O)(=O)c1ccc(Cl)cc1	i	i	i	i	i
O=C(CSCc1ccc(Br)cc1)N1CCCC1	i	i	i	i	i
CN1CCCC(OC(=O)c2ccc(C(C)(C)C)cc2)C1 (stereo not given)	i	i	i	i	i
CSc1cccc(NC(=O)/C=C/c2ccco2)c1	i	i	i	6.5*	i
Cc1cc(C)c(C(=O)COC(=O)c2ccc([N+](=O)[O-])o2)cc1C	-7.5*	i	i	i	i
O=C1/C(=C\c2ccc(O)cc2)SC(=S)N1/N=C/c1ccc(O)cc1	i	39*	i	i	i
CC(C)C[C@H](NC(=O)N1c2ccccc2NC(=O)[C@@H]1C(C)C)C(=O)N1CCC[C@@H]1C(=O)O	i	i	i	i	i
COc1ccc(NC(=O)CNC(=O)Cn2cnc3sc4c(c3c2=O)CCCC4)cc1OC	i	i	i	i	i
O=C(CCNS(=O)(=O)c1ccc(Br)cc1)NC1CCCCC1	i	i	i	i	i
O=C(COC(=O)c1ccc(O)cc1)Nc1cccc(S(=O)(=O)N2CCCCC2)c1	i	i	i	i	i
Cc1ccc2c(c1)nnn2C1CCN(S(=O)(=O)c2ccc(C(=O)NC3CCCC3)cc2)CC1	i	i	i	i	i
CCCCCCCCCCOC(=O)C[N+](C)(C)C/C=C(/C)Cl	i	i	-5.3*	i	i
Cc1ccc(/C=N/NC(=O)c2cccc(S(=O)(=O)Nc3ccccc3Cl)c2)s1	i	i	i	11*	i
CC[N+](CC)(CC)CCOc1ccc(/C=C/c2ccccc2)cc1	x	i	-5.1*	i	x
CN1CCc2c(sc3c2C(=O)NC(c2cn(Cc4ccccc4)c4ccccc24)N3)C1 (stereo not given)	i	29*	i	i	i
O=C(CCc1ccccc1)N=C1SC2CS(=O)(=O)CC2N1c1ccccc1 (stereo not given)	i	i	i	i	i
CC(=O)Nc1ccc(OCCOc2ccc(/C=C3\C(=N)N4N=C(C)SC4=NC3=O)cc2)cc1	i	i	i	9.5*	i
O=C(CO/N=C1\CCCc2nonc21)Nc1ccccc1Cl	i	i	i	14*	i
O=C(CNC(=O)c1ccc2ccccc2c1)NCc1ccccc1F	i	i	i	i	i
SMILES	RGS4 pot	MrgX1 agonist	MrgX1 antagonist	MrgX1 PAM	RGS4 block
COC1=C/C(=C/c2c(N)n3nc(CC(=O)N4CCCC4)sc3nc2=O)C=CC1=O	i	i	-5.9*	i	i
CCn1nc(Cc2cccc3ccccc23)c(C#N)c1N	i	i	i	i	i
COc1ccc(N2CCN(C(=O)c3ccc4c(c3)NC(=O)C(CSCc3cccc(F)c3)N4)CC2)cc1 (stereo not given)	i	36*	i	i	i
CC(C)Oc1cccc(-c2cc(C(=O)N3CCN(c4ncccn4)CC3)c3ccccc3n2)c1	-7.4*	i	i	i	i
O=C(NCC1CCN(Cc2ccc(Cl)cc2)CC1)C1CCCN(c2ncnc3c2nc2n3CCCCC2)C1 (stereo not given)	-7.2*	i	i	i	i
CCN(CC)c1ccc(C(=O)NNC(=O)CN2C(=O)NC3(CCCCC3)C2=O)cc1	i	i	i	i	i
COc1cc(SC)ccc1C(=O)NNC(=O)c1cc(C)oc1C	i	i	-4.8*	i	i
COc1cccc2c1OCC(C(=O)Nc1nccs1)=C2	i	28*	i	i	i
Cc1ccc(S(=O)(=O)N2CCc3ccccc3C2)cc1	i	i	i	i	i
CCCCCCOC1(c2ccccc2)OC(=O)c2ccccc21 (stereo not given)	-7*	i	i	i	i
O=C1C=CC(=O)N1CCNc1ncc(C(F)(F)F)cc1Cl	-7.9*	x	x	x	i
O=C(O)/C=C/c1ccc(OCc2cccc(F)c2)cc1	i	i	-5.4*	i	i
Nc1nc(SCC(=O)c2cccs2)n[nH]1	i	i	i	i	i
Cc1ccc(-c2ccc(/C=N\NC(=O)c3cc4c(ccc5ccccc54)o3)o2)cc1[N+](=O)[O-]	i	i	i	i	i
Cc1ccccc1OCC(=O)Nc1cc(Cl)ccc1Oc1ccccc1	i	i	i	i	i
Cc1nn(CC(=O)Nc2ccc(S(N)(=O)=O)cc2)c(=O)c2ccccc12	i	i	i	i	i
CCc1ccc2nc(N(CCCN(C)C)C(=O)c3ccc(C(=O)c4ccccc4)cc3)sc2c1	-8.1*	i	i	i	i
CCCc1cc(-c2n[nH]c(=S)n2CC(C)C)cs1	i	i	i	i	i
COc1ccc([N+](=O)[O-])c(S(=O)(=O)c2ccc(Cl)cc2)n1	i	i	-6.5*	i	i
CCc1c(O)nc(SCC(=O)Nc2ccc(OC)cc2)n(C2CCCCC2)c1=O	i	i	i	i	i
C/C(=N\NC(=O)c1cccc([N+](=O)[O-])c1)c1ccncc1	i	i	i	i	i
Clc1ccc(N=C2SCCS2)cc1	i	i	i	i	i
C=CCn1c(-c2c(C)nc3cc(C)ccn23)n[nH]c1=S	i	i	-5.9*	i	i
O=C(O)/C=C/C(=O)Nc1cc(F)ccc1F	i	i	i	i	i

Compound activity from PubChem BioAssay.
